High-throughput results deposited in PubChem BioAssay by several laboratories.
Only some compounds are listed: those with a hit (about 12% of all), similar ones and a draw of the others.
Diaphorase act = activates diaphorase or chemically reduces, flagging diaphorase assay artifacts; Diaphorase/resazurin coupled assay, resorufin fluorescence, 16 min; hits give high values; 1 = vehicle wells, 0 = NADH-free wells; activation factor at 20 µM; actives 0.005% (n = 190,000);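 active means diaphorase activity raised at least twofold by the compound at 20 µM; inactive means activation factor below 2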
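Material: Clostridium kluyveri diaphorase, purified enzyme; Quantity: enzyme 0.07 U/mL final; Medium: HEPES pH 7.4 buffer with MgCl2 and Tween 20; Dosing: single compound dose of 20 µM, 1% DMSO final; Schedule: 16 min reaction at room temperature; Measured by: red resorufin fluorescence at 544/590 nm excitation/emission.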
Lmaj promast = Leishmania major promastigote growth inhibition. AID 1063. Leishmania major promastigotes, resazurin fluorescence viability. actives 9% (n = 200,000). inhibition, % at 10 µM; in the data active means inhibition above about 50%;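 further: promastigotes grown with compound for 44 hours at 28 °C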
KCC2 mod = KCC2 (human) Cl- transport modulation; actives 2.2% (n = 190,000); AID 1456; KCC2 cells, thallium flux FluoZin-2 fluorescence; B-score of Tl+ flux slope (higher = more flux/activation; lower = inhibition) at 10 µM; Q9H2X9;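 active means thallium flux slope and its plate-corrected score both differing from the plate sample mean at a set confidence after two filtering rounds, in either direction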;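 further: slope of fluorescence scaled to starting intensity during 10 to 20 s after thallium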
Target sequence (Q9H2X9 whole entry, looked up): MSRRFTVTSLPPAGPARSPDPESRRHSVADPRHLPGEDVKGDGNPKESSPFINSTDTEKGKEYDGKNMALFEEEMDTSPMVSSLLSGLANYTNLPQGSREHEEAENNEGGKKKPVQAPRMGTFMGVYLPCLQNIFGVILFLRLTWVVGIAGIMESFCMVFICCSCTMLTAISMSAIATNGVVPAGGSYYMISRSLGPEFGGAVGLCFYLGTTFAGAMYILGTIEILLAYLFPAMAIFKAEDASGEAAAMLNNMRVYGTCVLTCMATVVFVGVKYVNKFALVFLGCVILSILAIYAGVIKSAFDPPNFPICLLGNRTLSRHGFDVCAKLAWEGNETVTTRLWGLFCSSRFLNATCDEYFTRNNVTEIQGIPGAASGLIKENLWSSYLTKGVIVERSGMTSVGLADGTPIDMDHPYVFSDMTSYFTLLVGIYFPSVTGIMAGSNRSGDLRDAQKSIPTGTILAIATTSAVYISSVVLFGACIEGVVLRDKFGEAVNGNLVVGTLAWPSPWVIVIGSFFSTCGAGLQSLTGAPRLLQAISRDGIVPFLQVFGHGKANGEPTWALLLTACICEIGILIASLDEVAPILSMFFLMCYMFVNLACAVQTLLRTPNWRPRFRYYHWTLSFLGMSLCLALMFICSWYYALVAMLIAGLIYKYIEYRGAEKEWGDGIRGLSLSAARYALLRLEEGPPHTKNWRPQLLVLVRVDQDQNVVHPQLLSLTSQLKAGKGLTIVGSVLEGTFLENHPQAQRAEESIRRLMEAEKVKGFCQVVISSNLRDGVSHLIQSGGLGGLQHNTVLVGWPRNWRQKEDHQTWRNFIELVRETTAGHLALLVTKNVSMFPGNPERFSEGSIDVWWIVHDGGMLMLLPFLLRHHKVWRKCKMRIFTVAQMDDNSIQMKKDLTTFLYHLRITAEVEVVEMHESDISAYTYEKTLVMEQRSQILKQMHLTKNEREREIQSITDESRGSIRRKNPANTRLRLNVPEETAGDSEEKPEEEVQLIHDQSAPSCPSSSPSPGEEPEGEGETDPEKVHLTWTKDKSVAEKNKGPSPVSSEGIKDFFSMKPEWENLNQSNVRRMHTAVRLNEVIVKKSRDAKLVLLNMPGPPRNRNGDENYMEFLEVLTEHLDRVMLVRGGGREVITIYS
ROMK primary = modulators of human ROMK potassium channel; Tet-inducible ROMK, thallium flux fluorescence; actives lie on both sides; actives 2% (n = 130,000); P48048; B-score at 10 µM; AID 1918;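 active means signal ratio slope over the read window, or its plate-corrected B-score, at least 3 SD from the plate mean, either direction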;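 further: B-score of the F/F0 ratio slope over 7 to 12 s after thallium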
Diaph inh CS = inhibits diaphorase or chemically oxidizes, flagging diaphorase assay artifacts; diaphorase resazurin-to-resorufin fluorescence, NADH, 16 min; bacterial (C. kluyveri) enzyme, not human; inhibition, % at 20 µM; actives 0.69% (n = 190,000); AID 1217;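 active means primary screen inhibition at 20 µM above a set limit, cut at about 50% in these data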;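 further: plate controls were DMSO with full reaction for no effect and wells lacking NADH for full effect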
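Test system: diaphorase enzyme from Clostridium kluyveri; amount: diaphorase at 0.14 U/mL in enzyme working solution; detection: fluorescence of resorufin formed from resazurin, Ex 544/Em 590 nm; times: reaction incubation of 16 min at room temperature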
WT yeast gro inh = growth inhibition of WT yeast, mitochondrial fusion screen; mitochondrial fusion phenotypic screen, WT strain; inhibition, % at 10 µM; actives 2.1% (n = 190,000); in the data active means inhibition above about 58%; tested in S. cerevisiae
The depositor's hits bear a star; / = no result given.

SMILES	Diaphorase act	Lmaj promast	KCC2 mod	ROMK primary	Diaph inh CS	WT yeast gro inh
CC1CC(OCC(O)CN2CCOCC2)CC(C)(C)C1 (stereo not given)	0.9	76.9*	0.442	0.209	14.0	-0.5
CCNc1nc(NCC)nc(Oc2ccc(OCc3ccccc3)nn2)n1	0.9	-3.8	-0.503	-0.332	11.5	-4.6
Fc1ccc(C2c3[nH]c4ccccc4c3CCN2Cc2cccn2-c2ncccn2)cc1 (stereo not given)	/	67.1*	-1.14	/	/	23.3
Cc1ccc(-c2nnc(SCC(=O)N3CCOCC3)nc2-c2ccc(C)cc2)cc1	0.9	98.5*	-0.042	/	7.4	74.4*
COc1ccc(C(=O)NCc2nnc(SCC(=O)N3CCCCC3)o2)cc1OC	1	-4.2	0.216	-0.16	-4.5	-2.2
Cc1[nH]n(-c2ccc([N+](=O)[O-])cc2)c(=O)c1C=NCC1CCCO1 (stereo not given)	0.8	-5.5	-1.38	0.201	17.6	0.1
Cc1ccc(NC(=O)COc2ccc(CCO)cc2-n2nc3ccccc3n2)cc1C	0.7	6.5	1.88	-0.562	27.2	24.5
N=c1n(CCN2CCOCC2)c2ccccc2n1Cc1ccccc1Br	0.9	95.2*	0.0915	/	7.1	-21.4
c1ccc(Oc2cccc(CN3CCOCC3)c2)cc1	1	99.7*	0.0463	/	0.3	-1.9
Cc1ccc(NC(=S)NC2CC3CCCC(C2)N3Cc2cccs2)cc1 (stereo not given)	1	92.3*	1.64	/	0.4	-8.1
O=C(CSc1ncnc2c1cnn2-c1ccccc1)Nc1ccc2c(c1)OCO2	0.9	3.6	/	/	12.5	3.1
O=S(=O)(NCC(c1ccco1)N1CCOCC1)c1ccc(Cl)cc1 (stereo not given)	1	-3.5	0.024	0.386	4.8	-25.2
Cc1cc(Cl)c(OCCCN2CCCCC2)c(Br)c1	1	97.4*	-0.035	-2.75	0.1	7.7
COc1ccccc1N1CCN(CC(O)COc2c(OC)cccc2OC)CC1 (stereo not given)	0.8	-1.8	/	/	21.8	-10.0
CCOc1ncccc1C(=O)OCc1ccc(C(=O)OC)cc1	0.9	-0.7	-1.82	/	5.5	-5.5
CCn1c(=O)c(=O)[nH]c2cc(C(=O)NC3CCCC3)ccc21	1	-3.4	0	-0.516	0.3	-4.0
N#C/C(=C\c1c[nH]c2ccccc12)C(N)=O	/	/	-0.682	/	/	/
O=C(N/N=C/c1c(O)ccc2ccccc12)c1ccc[n+](CCO)c1	0.5	-12.5	-0.313	-0.0537	54.0*	-11.5
Cc1cc(C)nc(NC(=O)c2ccc([N+](=O)[O-])o2)n1	0.9	55.8*	0.0115	-1.67	11.5	0.0
COc1cc(/C=N/NC(=O)c2cccnc2)ccc1OCC(=O)Nc1ccc(C)cc1	0.8	54.5*	0.207	/	19.1	-12.2
O=C(OCC(=O)N1CCN(Cc2ccccc2)CC1)c1ccc(Cl)cc1	0.9	57.1*	-1.29	-0.83	13.4	47.7
COc1cc([N+](=O)[O-])cc(/C=N/NC(=O)CSc2nnc(-c3ccccc3)n2C)c1O	/	/	-0.864	0.0449	/	/
COc1ccc(CN2CCc3ccccc3C2)c(OC)c1	/	/	0.148	/	/	/
CCC(C)n1c(SCC(=O)NCCc2ccc(S(N)(=O)=O)cc2)nc2ccsc2c1=O (stereo not given)	0.8	-6.7	-0.5	0.178	19.4	4.8
COc1ccc(-c2nc3ncnn3cc2C)cc1F	1	-4.2	/	0.19	-2.3	-0.6
SMILES	Diaphorase act	Lmaj promast	KCC2 mod	ROMK primary	Diaph inh CS	WT yeast gro inh
Cc1cc(N2CCCCCC2)nc2ccccc12	0.9	90.7*	0.00148	/	8.3	-6.7
Cc1ccc(-c2nc(-c3ccccn3)sc2CC(=O)O)cc1	/	/	-1.02	/	/	/
O=C(Nc1cc(Sc2ccccn2)cc([N+](=O)[O-])c1)c1cccc(F)c1	0.8	94.6*	-1.09	-0.685	15.6	36.2
O=C(NC(=S)NCc1ccccc1)c1ccc2c(c1)OCO2	0.9	3.7	1.13	/	14.0	4.7
COc1ccc(NC(=O)COC(=O)CCCN2C(=O)c3ccccc3C2=O)cc1Cl	0.8	-2.5	-0.758	-0.816	24.3	6.6
Nc1ccc2c3c(cccc13)CC2	0.4	2.4	/	-1.98	55.6*	0.1
Clc1ccc(Cn2c(/C=C/c3ccco3)nc3ccccc32)cc1	0.8	50.1*	-0.186	-1.85	17.5	76.1*
Cc1cccc(Nc2nc(N)c([N+](=O)[O-])c(N3CC(C)CC(C)C3)n2)c1 (stereo not given)	0.6	92.8*	-0.561	-0.847	39.6	95.9*
CCn1c(C)nc2cc(C(=O)N/N=C/c3cccc(O)c3O)ccc21	0.3	98.3*	-1.95	0.942	72.4*	7.3
CCOc1ccc(C(=O)Nc2cccc(NC(=O)c3cccs3)c2)cc1[N+](=O)[O-]	0.7	34.3	-0.548	/	25.6	-3.1
CC(C)(C)n1nnnc1CN1CCSCC1	0.9	-4.8	2.9	/	8.0	-14.2
Cc1ccc(C)c(N2CCN(C(=O)c3ccc(Cn4c(=S)[nH]c5ccc(N6CCOCC6)cc5c4=O)cc3)CC2)c1	0.6	98.5*	-1.07	-0.259	38.5	-2.8
O=c1oc2ccccc2c(O)c1Cc1cc(Cl)c2cccnc2c1O	/	/	2.79	/	/	/
Cn1cc(CN2CCCC(CO)(Cc3cccc(Cl)c3)C2)cn1 (stereo not given)	0.9	81.2*	1.24	-0.46	13.0	26.4
CCOc1ccc(-n2c(SCc3nc(-c4cccs4)no3)nnc2-c2ccncc2)cc1	0.8	62.2*	0.00171	/	21.3	-1.9
CCC(=O)Nc1nnc(-c2ccc(OC)cc2)o1	0.7	1.7	1.21	/	32.0	11.2
CN(C)Cc1nc2ccccc2c(=O)n1Cc1nc(-c2cccc([N+](=O)[O-])c2)cs1	1	51.8*	-0.169	-0.971	-0.8	13.3
Cc1nn(Cc2ccc(Cl)cc2)c(C)c1NC(=O)C(c1ccccc1)c1ccccc1	0.8	99.4*	-0.0845	/	22.0	31.4
Cc1cccc(NC(=S)N/N=C/c2ccc([N+](=O)[O-])s2)c1	0.9	92.8*	1.33	/	14.3	9.3
Cc1c(Br)c([N+](=O)[O-])nn1C(C)C(=O)N1CCCc2ccccc21 (stereo not given)	0.8	15.1	/	/	17.5	0.9
COc1ccc(NC(=O)COC(=O)c2ccc(OCc3ccc(Cl)cc3Cl)c(OC)c2)c(OC)c1	0.9	-0.9	0.708	/	11.4	-15.2
O=C(COC(=O)c1ccc(Cl)cc1O)NCCN1C(=O)CSC1=O	/	/	0.0624	/	/	/
CCO[C@@H]1OC(C(=O)NCc2ccccc2)=C[C@H](C2CC2)[C@H]1CCCO	1.2	0.2	-0.047	/	-18.4	-12.6
